Reference: PubChem BioAssay
Calls of active or inactive are those of the source.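 How the source made its calls, unless noted: active means visual image review flags a hit and inhibition of aggregation exceeds 20%; inconclusive means visual hit but inhibition at or below 20%; inactive means no hit on visual image review.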

Experiments:
[1] = inhibitors of TNFa-induced NFkB p65 translocation, primary screen, imaging, HUVEC, MLSMR starter and 10KST1 sets (AID 438;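 active means inhibition above 20% together with a positive visual image hit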;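 further: compound added about 3h40 before a 20 min TNFalpha stimulation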;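 on inhibition: signal is the nuclear over cytoplasmic p65 intensity ratio per well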); details: HUVEC TNFa-induced p65 nuclear translocation; cell count: measured here: nuclei count (cytotoxicity indicator), at 2.08 µM; inhibition: at 2 µM, stronger effect = higher value, 0% TNFa-plus-vehicle, 100% no-TNFa wells
[2] = reduction of polyQ htt aggregates in cells – imaging, exon1htt(103Q)mCFP cells, high-content imaging, primary screen (AID 483); details: exon1htt(103Q)mCFP cell line, aggregate imaging, at 2 µM; inhibition of aggregation: stronger effect = higher value; nuclei count: measured here: cell count, toxicity;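 further: compound exposure lasted 3 days before fixation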;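 on nuclei count: percent of the per-plate median nuclei count of sample wells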
[3] = endothelial E-selectin expression blockers – imaging, HUVEC, immunofluorescence, MLSMR starter and 10KST1 sets, primary screen (AID 487;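 active means visually confirmed hit in the image check and inhibition above 20%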;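 on inhibition: signal is fraction of cell area covered by stained E-selectin grains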;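 on nuclei count: 100% = median nuclei count of all wells on the same plate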); details: HUVEC TNFalpha-induced E-selectin immunofluorescence imaging, at 2 µM; inhibition: stronger effect = higher value; nuclei count: measured here: cell number, toxicity
[4] = target: Voltage-gated potassium channel subunit beta-2 (Rattus norvegicus) (UniProt P62483); assay: inhibitors of rat Kvbeta2 reductase activity – biochemical, NADPH fluorescence, primary screen (AID 622;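 active means fluorescence slope higher than the sample average by over 3 SD, cut at about -0.22 in these data, passing the limit was not always enough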;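 further: slope of raw intensity against log time taken from 70 to 1610 s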); details: recombinant KvBeta, 4-cyanobenzaldehyde reduction, at 10 µM, stronger effect = higher value
Chain of Voltage-gated potassium channel subunit beta-2 (Rattus norvegicus) (P62483 whole entry, looked up): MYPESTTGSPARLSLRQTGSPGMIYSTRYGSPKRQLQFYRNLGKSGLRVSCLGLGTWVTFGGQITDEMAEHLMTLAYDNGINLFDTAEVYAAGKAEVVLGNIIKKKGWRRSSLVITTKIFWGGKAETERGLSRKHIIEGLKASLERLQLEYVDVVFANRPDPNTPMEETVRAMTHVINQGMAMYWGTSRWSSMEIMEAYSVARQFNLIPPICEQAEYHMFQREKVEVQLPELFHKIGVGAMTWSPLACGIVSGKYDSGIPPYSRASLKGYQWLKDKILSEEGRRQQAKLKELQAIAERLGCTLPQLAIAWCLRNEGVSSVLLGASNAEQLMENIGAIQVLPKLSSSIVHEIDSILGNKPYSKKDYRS

[5] = target: Voltage-gated potassium channel subunit beta-2 (Rattus norvegicus) (UniProt P62483); assay: enhancers of rat Kvbeta2 NADPH turnover – biochemical, NADPH fluorescence, primary screen (AID 623;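 active means NADPH fluorescence slope more negative than the mean of all samples by about 3 SD, 99.7% confidence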;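 further: fluorescence intensity change per second fitted from 20 to 320 s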); details: Recombinant KvBeta, NADPH fluorescence decrease slope, 10 min; at 10 µM; stronger effect = lower value
[6] = target: Muscarinic acetylcholine receptor M4 (Homo sapiens) (UniProt P08173); assay: M4-linked GIRK flux change, two-sided – cell-based, HEK293 M4/GIRK, thallium flux, BTC-AM, M4 allosteric agonist project, primary screen (AID 625;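 active means fluorescence slope after compound addition differing from the mean of all tested samples at 99.7% confidence, mostly higher but some lower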;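 further: thallium influx through GIRK channels coupled to M4 in HEK293 cells with BTC-AM dye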); details: at 10 µM, actives lie on both sides
Chain of Muscarinic acetylcholine receptor M4 (Homo sapiens) (P08173 whole entry, looked up): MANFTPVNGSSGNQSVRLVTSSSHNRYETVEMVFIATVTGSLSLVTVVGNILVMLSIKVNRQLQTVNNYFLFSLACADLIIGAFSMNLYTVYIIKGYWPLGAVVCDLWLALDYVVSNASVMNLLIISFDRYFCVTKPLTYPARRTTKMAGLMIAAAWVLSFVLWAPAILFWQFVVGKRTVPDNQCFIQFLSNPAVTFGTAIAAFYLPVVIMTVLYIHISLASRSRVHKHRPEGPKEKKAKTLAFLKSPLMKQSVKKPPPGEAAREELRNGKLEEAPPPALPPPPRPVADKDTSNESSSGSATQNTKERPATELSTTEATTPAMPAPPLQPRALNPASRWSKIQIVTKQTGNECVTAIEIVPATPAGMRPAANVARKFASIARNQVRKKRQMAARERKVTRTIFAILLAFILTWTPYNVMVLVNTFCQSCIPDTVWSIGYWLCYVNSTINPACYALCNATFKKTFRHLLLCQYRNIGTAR
How it was run: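 System: HEK293 cells with M4 receptor and GIRK channels | Incubation: Cells overnight at 37 °C, BTC-AM loading 1 h, reads 2 min total | Technique: Kinetic BTC-AM fluorescence sampled at 1 Hz, 10 s pre-addition baseline | Measure: Post-addition slope, 15–24 s, of baseline-normalized fluorescence | Control set: Carbachol positive, DMSO negative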

[7] = blockers of RIG-like receptor reporter activation – cell-based, Sendai virus stimulus, luciferase, 10K MLSCN set, TLR/RLR signaling modifier project, primary screen (AID 602276;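 active means inhibition at or above 50% at 10 µM; inactive means inhibition below 50%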;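 further: firefly luciferase from ISG56 promoter only with Renilla not read in this screen; 0% = Sendai virus plus DMSO and 100% = medium plus DMSO without virus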); details: HEK293 RL24 IRF3 luciferase reporter, at 10 µM, stronger effect = higher value
[8] = TLR3 IRF3 reporter activation blockers – cell-based, poly I:C stimulus, luciferase, 10K MLSCN set, primary screen (AID 602277;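 active means inhibition of the reporter signal at or above 50%; inactive means inhibition below 50%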); details: HEK293-TLR3 RL24 IRF3 luciferase reporter, at 10 µM, stronger effect = higher value

Row | Structure (SMILES) | cell count [1] | inhibition [1] | inhibition of aggregation [2] | nuclei count [2] [%] | inhibition [3] | nuclei count [3] [%] | fluorescence slope [4] | NADPH fluorescence slope [5] | fluorescence slope [6] | inhibition [7] | inhibition [8]
1 | COc1nc(OC)nc(N2CCC(NC(=O)C(Cc3ccc(C(C)C)cc3)NC(C)=O)CC2)n1 (stereo not drawn) | 800 | -5.5% (inactive) | -37.6% (inactive) | 119 | -10.4% (inactive) | 130 | -0.486 (inactive) | -4.2e-05 (inactive) | 0.00515 (inactive) | 12.2% (inactive) | 11.8% (inactive)
2 | CCn1c(C)nc2cc(C(=O)OC(C(F)(F)C(F)F)C(F)(F)C(F)F)ccc21 | 358 | 6% (inactive) | 12.2% (inactive) | 91.2 | -20.9% (inactive) | 93.6 | -0.557 (inactive) | -2.6e-05 (inactive) | 0.00666 (inactive) | 7.52% (inactive) | -180% (inactive)
3 | CCC1Cc2c(nc3c4c(nc(N5CCOCC5)c(C#N)c24)NC(C)=N3)O1 (stereo not drawn) | 657 | 0.8% (inactive) | 7.2% (inactive) | 92.3 | 43.9% (inactive) | 97.4 | -0.35 (inactive) | -1.8e-05 (inactive) | 0.00571 (inactive) | 14.3% (inactive) | 1.06% (inactive)
4 | Cc1c(NS(=O)(=O)c2ccc3c(c2)c(=O)n(C)c(=O)n3C)c(=O)n(-c2ccccc2)n1C | 394 | -4.4% (inactive) | -4.4% (inactive) | 124 | -27.8% (inactive) | 115 | -0.412 (inactive) | 0.000112 (inactive) | 0.00512 (inactive) | 11.2% (inactive) | 25% (inactive)
5 | Cn1c(=O)c2c(nc(SCCCO)n2Cc2ccccc2Cl)n(C)c1=O | 531 | 7.2% (inactive) | -0.4% (inactive) | 96 | 41% (inactive) | 92.6 | -0.424 (inactive) | 3e-05 (inactive) | 0.00759 (inactive) | 7.16% (inactive) | 22.9% (inactive)
6 | COc1ccc(-c2cc(C(=O)Nc3ccc(C)cc3)no2)cc1 | 320 | -6.5% (inactive) | -11.2% (inactive) | 108 | -9.7% (inactive) | 103 | -0.323 (inactive) | -8.4e-07 (inactive) | 0.00844 (inactive) | -20.2% (inactive) | -32.3% (inactive)
7 | Cc1cccn2c(=O)c3cc(C#N)c(=NC(=O)c4cccnc4)n(CC4CCCO4)c3nc12 (stereo not drawn) | 852 | -2.8% (inactive) | -7.5% (inactive) | 105 | -74.7% (inactive) | 107 | -0.0377 (active) | -8.2e-07 (inactive) | 0.0039 (inactive) | -14.2% (inactive) | -0.613% (inactive)
8 | COc1ccc(N2CCN(C(c3cccs3)C(C)NC(=O)c3ccco3)CC2)cc1 (stereo not drawn) | 467 | 5.5% (inactive) | -7.1% (inactive) | 83.9 | 11.8% (inactive) | 101 | -0.368 (inactive) | -7.2e-05 (inactive) | 0.00502 (inactive) | 8.09% (inactive) | 22.4% (inactive)
9 | c1ccc(-c2cc(-c3nc(-c4ccccn4)no3)c3ccccc3n2)cc1 | 469 | 7.6% (inactive) | -4.3% (inactive) | 101 | -171% (inactive) | 140 | -0.265 (inactive) | -8.8e-06 (inactive) | 0.0088 (inactive) | 0.406% (inactive) | -37.7% (inactive)
10 | CN(C)C=Nc1nonc1N | 429 | 9% (inactive) | -2% (inactive) | 105 | 24.6% (inactive) | 99.3 | -0.584 (inactive) | -7.3e-05 (inactive) | 0.00382 (inactive) | 18% (inactive) | 21% (inactive)
11 | COC(=O)c1cc(-c2c(C)nn(-c3ccccc3)c2C)n[nH]1 | 391 | 1.1% (inactive) | -8.1% (inactive) | 111 | 8.5% (inactive) | 95.5 | -0.447 (inactive) | 2.5e-05 (inactive) | 0.00494 (inactive) | -13.2% (inactive) | -66.7% (inactive)
12 | O=S(=O)(NCCc1ccncc1)c1cc(Br)ccc1F | 231 | 1.9% (inactive) | -9.7% (inactive) | 106 | -46.9% (inactive) | 110 | -0.626 (inactive) | -1.6e-05 (inactive) | 0.00792 (inactive) | 24.5% (inactive) | 16.5% (inactive)
13 | C/C(Cl)=C\Cn1c(Nc2ccc(C)cc2)nc2c1c(=O)n(C)c(=O)n2C | 533 | -1.1% (inactive) | 24.5% (inactive) | 78.9 | -73.9% (inactive) | 117 | -0.572 (inactive) | -4.2e-05 (inactive) | 0.00543 (inactive) | 16.1% (inactive) | 17.5% (inactive)
14 | Cc1cc(C(=O)O)ccc1-n1c(C)ccc1C | 332 | -3.7% (inactive) | 0.1% (inactive) | 106 | -88.3% (inactive) | 118 | -0.554 (inactive) | -3.5e-05 (inactive) | 0.00607 (inactive) | 14.8% (inactive) | 20% (inactive)
15 | CC(=O)C1=C(O)C(=O)N(Cc2ccco2)C1c1ccc(F)cc1 (stereo not drawn) | 381 | 4.3% (inactive) | -7.7% (inactive) | 92.3 | 21.9% (inactive) | 98 | -0.576 (inactive) | 1e-05 (inactive) | 0.00555 (inactive) | 2% (inactive) | 0.393% (inactive)
16 | CCCCSc1nc2c(cnn2-c2ccc(Cl)cc2)c(=O)[nH]1 | 233 | -0.3% (inactive) | 6.5% (inactive) | 103 | -23.4% (inactive) | 111 | -0.426 (inactive) | -9.3e-05 (inactive) | 0.00579 (inactive) | 16.7% (inactive) | 16.6% (inactive)
17 | O=C(CN1CCOCC1)Nc1cccc(C(=O)Nc2cccc(C(F)(F)F)c2)c1 | 199 | 4.3% (inactive) | 12.5% (inactive) | 90.7 | 1.6% (inactive) | 89.1 | -0.574 (inactive) | -6e-05 (inactive) | 0.0065 (inactive) | 7.38% (inactive) | -4.66% (inactive)
18 | Cc1noc(C)c1CSc1nnc(-c2ccncc2)n1-c1cccc(Cl)c1C | 344 | -2.1% (inactive) | -9% (inactive) | 107 | 51.9% (inactive) | 74.2 | -0.482 (inactive) | 5.5e-05 (inactive) | 0.00492 (inactive) | 10.2% (inactive) | 34.9% (inactive)
19 | CCC1C(=O)n2nc(-c3ccccc3)cc2N=C1C (stereo not drawn) | 330 | 0% (inactive) | -7.3% (inactive) | 102 | -4.1% (inactive) | 114 | -0.506 (inactive) | -4.6e-05 (inactive) | 0.006 (inactive) | -22% (inactive) | -37% (inactive)
20 | COC(=O)c1[nH]c2cc(OC)ccc2c1NC(=O)CCN1CCCCC1 | 290 | 10.8% (inactive) | -12.7% (inactive) | 70.3 | -82.1% (inactive) | 164 | -0.55 (inactive) | -5.4e-05 (inactive) | 0.0032 (inactive) | -3.43% (inactive) | 3.78% (inactive)
21 | Cc1cc2oc(=O)cc(CN3CCCCC3)c2cc1C(C)C | 366 | -3.9% (inactive) | -20.2% (inactive) | 91.1 | 67.8% (active) | 56.9 | -0.56 (inactive) | -2.5e-05 (inactive) | 0.0051 (inactive) | 10.7% (inactive) | 40.9% (inactive)
22 | CCOC(=O)CNc1ccc2c(c1)OCO2 | 368 | -7.7% (inactive) | 8.3% (inactive) | 99.8 | -105% (inactive) | 118 | -0.488 (inactive) | -0.000182 (inactive) | 0.00399 (inactive) | 8.79% (inactive) | 12.5% (inactive)
23 | CCN(C(=O)c1cc2cc3ccc(C)cc3nc2o1)c1ccc(OC)cc1 | 225 | -1.3% (inactive) | 0.1% (inactive) | 107 | -11% (inactive) | 106 | -0.431 (inactive) | -1.6e-05 (inactive) | 0.00704 (inactive) | -25.1% (inactive) | -79.8% (inactive)
24 | Cc1nnc(SCC(=O)Nc2ccc3c4c(cccc24)CC3)n1C | 336 | 1.8% (inactive) | -11.5% (inactive) | 97.3 | -41.4% (inactive) | 108 | -0.24 (inactive) | -4.5e-05 (inactive) | 0.00568 (inactive) | 15.8% (inactive) | 5.58% (inactive)
25 | O=C(O)c1cccc(CN2C(=O)SC(Nc3ccccc3)C2=O)c1 (stereo not drawn) | 510 | 3.6% (inactive) | 5.6% (inactive) | 108 | 39.4% (inactive) | 108 | -0.405 (inactive) | 6.9e-06 (inactive) | 0.00521 (inactive) | 8.76% (inactive) | 18.9% (inactive)
26 | N#Cc1nc(-c2ccc(Cl)cc2)oc1NCCc1ccccn1 | 238 | 18.4% (inactive) | -7.2% (inactive) | 107 | -40.5% (inactive) | 97.9 | -0.59 (inactive) | -2.8e-06 (inactive) | 0.00656 (inactive) | 24.4% (inactive) | -35% (inactive)
27 | CC(=O)Nc1ccc(OC(=O)c2cccnc2)cc1 | 367 | 0.3% (inactive) | -13.8% (inactive) | 103 | -194% (inactive) | 112 | -0.318 (inactive) | -4.9e-05 (inactive) | 0.00601 (inactive) | -10.8% (inactive) | -12.7% (inactive)
28 | Cc1cccc(C)c1OCc1nnc2c3cnn(C)c3ncn12 | 456 | 8.1% (inactive) | -5.7% (inactive) | 97.5 | -299% (inactive) | 125 | -0.533 (inactive) | -0.000169 (inactive) | 0.0037 (inactive) | -9.31% (inactive) | -26.9% (inactive)
